Data taken from paper PMC11533052 (Nanoscale Advances, 2024).

Columns and labels:
4T1 tumor-bearing mice [1] = assay: In vivo anti-tumor research in 4T1 tumor-bearing mice; design: species or system BALB/c mice
In short: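 Female BALB/c mice (6 weeks, 16–18 g) received 4T1 cells (1 × 10^7 cells per mL, 100 μL) s.c. into the right forelimb axilla. At about 100 mm3 tumor volume, mice were randomised (n = 5) to saline, free drug, or drug-loaded hydrogel (1 mg mL-1 drug : 20 mg mL-1 peptide). Dosing was s.c. near the tumor at 100 μL/20 g, giving […], on day 1. Weight and tumor volume were recorded. Tumors and organs were taken at day 7, formalin-fixed, H&E and TUNEL stained.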

4T1 tumor-bearing mice [2] = assay: In vivo biological distribution analysis; design: species or system BALB/c mice; conditions: DiR 1 mg kg^−1 s.c. near the tumor, n = 3
In short: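 4T1 tumor-bearing mice (tumor about 200 mm3) were randomised (n = 3) to free near-infrared dye DiR at 1 mg kg-1 or hydrogel-loaded DiR at the equivalent dose, injected s.c. near the tumor at 100 μL/20 g. Anaesthetised mice were imaged live at 1, 6, 12, 24, 48 and 96 h (λex 748 nm, λem 780 nm). At 96 h, mice were euthanised and organs collected.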

ex vivo fluorescence distribution in tumor and organs (4T1 tumor-bearing mice [2]; 96 hours after administration) | in vivo fluorescence over time (4T1 tumor-bearing mice [2]; live imaging 1–96 hours) | SMILES | tumor growth inhibition (4T1 tumor-bearing mice [1]; 7 days, versus NS group, n = 5) | body weight of mice at start (4T1 tumor-bearing mice [1]; day 1, s.c. near the tumor, DOX 1 mg mL^−1, 100 μL/20 g, n = 5) | histology of major organs (H&E) (4T1 tumor-bearing mice [1]; heart, liver, spleen, lung, kidney after 7 days of treatment) | body weight of mice at end (4T1 tumor-bearing mice [1]; within 7 days, s.c. near the tumor, DOX 1 mg mL^−1, 100 μL/20 g, n = 5)
– | – | COc1cccc2c1C(=O)c1c(O)c3c(c(O)c1C2=O)C[C@@](O)(C(=O)CO)C[C@@H]3O[C@H]1C[C@H](N)[C@H](O)[C@H](C)O1 [DOX, doxorubicin] | significant tumor growth inhibition | 18.8 g | significant necrosis of heart and liver cells | 16.9 g
widespread fluorescence distribution | rapidly decreased over time | CCCCCCCCCCCCCCCCCCN1/C(=C/C=C/C=C/C=C/C2=[N+](CCCCCCCCCCCCCCCCCC)c3ccccc3C2(C)C)C(C)(C)c2ccccc21.[I-] [DiR] | – | – | – | –
